Measurements collected from several papers.
Lines come from different studies, so protocols differ.
Observed: cell growth or viability

SMILES | cell line | method | tested at | time | quantity | result
CC(C)(C)c1cnc(CSc2cnc(NC(=O)C3CCN(CCCCCCCCSc4cccc5c4C(=O)N(C4CCC(=O)NC4=O)C5=O)CC3)s2)o1 (centres unmarked) | HH | CCK-8 | 0.15 µM |  | viability | 16.5%
CC(=O)c1nn(-c2ccc(C)cc2)/c(=N/N=C(\C)c2ccc(NC(=O)c3ccccc3)cc2)s1 | HepG2 | MTT | 1.25 µM |  | viability | 5.9%
CNc1ncc2c(/C=C/C(=O)N3CCOCC3)nn(CC3CCCC3)c2n1 | OE33 | resazurin |  | 5 days | EC50 | > 30 µM
CC(=O)Nc1ccc(Oc2nnc(-c3ccc(Cl)cc3)c3ccccc23)cc1 | HepG2 | MTT | 0.625 µM |  | cell death | 88.3%
CC(C)(C)c1cnc(CSc2cnc(NC(=O)C3CCN(CCCCSc4cccc5c4C(=O)N(C4CCC(=O)NC4=O)C5=O)CC3)s2)o1 (centres unmarked) | HH | CCK-8 | 0.15 µM |  | viability | 36.9%
CNc1ncc2c(/C=C/C(=O)N3CCC(OC)CC3)nn(CC3CCCCC3)c2n1 | OE33 | resazurin |  | 5 days | EC50 | 6.51 µM
O=C(Nc1ccc(Oc2nnc(-c3ccc(Cl)cc3)c3ccccc23)cc1)c1cccc([N+](=O)[O-])c1 | HepG2 | MTT | 5 µM |  | cell death | 94.8%
CNc1ncc2c(/C=C/C(=O)N3CCC(OC)CC3)nn(CC3OCCO3)c2n1 | OE33 | resazurin |  | 5 days | EC50 | > 30 µM
O=C(C=Cc1ccccc1)Nc1ccc(Oc2nnc(-c3ccc(Cl)cc3)c3ccccc23)cc1 | HepG2 | MTT | 2.5 µM |  | cell death | 87.9%
CC(C)(C)c1cnc(CSc2cnc(NC(=O)C3CCN(C(=O)COCCOCCSc4cccc5c4C(=O)N(C4CCC(=O)NC4=O)C5=O)CC3)s2)o1 (centres unmarked) | HH | CCK-8 | 0.4 µM |  | viability | 47.3%
CC(=NNC(N)=S)c1ccc(Nc2nnc(-c3ccc(Cl)cc3)c3ccccc23)cc1 | HepG2 | MTT | 10 µM | 24 h | viability | 7.32%
CCOC(=O)c1nn(-c2cccc(Cl)c2)/c(=N/N=C(\C)c2ccc(NC(=O)c3ccc(Cl)cc3)cc2)s1 | HepG2 | MTT | 10 µM |  | viability | 4.04%
COC1CCN(C(=O)/C=C/c2nn(CC3CCCC3)c3ncnc(N)c23)CC1 | OE33 | resazurin |  | 5 days | EC50 | > 30 µM
CC(C)(C)c1cnc(CSc2cnc(NC(=O)C3CCN(C(=O)CCCSc4cccc5c4C(=O)N(C4CCC(=O)NC4=O)C5=O)CC3)s2)o1 (centres unmarked) | HH | CCK-8 | 0.2 µM |  | viability | 96.7%
O=C(Nc1ccc(Oc2nnc(-c3ccc(Cl)cc3)c3ccccc23)cc1)c1ccccc1 | HepG2 | MTT | 78 nM |  | cell death | 3.97%
CNc1ncc2c(/C=C/C(=O)N3CCCC(OC)C3)nn(Cc3cccc(C)c3)c2n1 (centres unmarked) | OE33 | resazurin |  | 5 days | EC50 | 17.6 µM
CC(=O)c1nn(-c2ccccc2Cl)/c(=N/N=C(\C)c2ccc(NC(=O)c3ccccc3)cc2)s1 | HepG2 | MTT | 0.625 µM |  | viability | 5.95%
CNc1ncc2c(/C=C/C(=O)N3CCC(OC)CC3)nn(Cc3ccccc3)c2n1 | OE33 | resazurin |  | 5 days | EC50 | 7.49 µM
CC(C)(C)c1cnc(CSc2cnc(NC(=O)C3CCN(CCCCCCCSc4cccc5c4C(=O)N(C4CCC(=O)NC4=O)C5=O)CC3)s2)o1 (centres unmarked) | HH | CCK-8 | 0.15 µM |  | viability | 76.7%
CC(=NNC(=O)c1ccccc1Cl)c1ccc(Nc2nnc(-c3ccc(Cl)cc3)c3ccccc23)cc1 | HepG2 | MTT | 0.312 µM |  | cell death | 19.8%
C=CC(=O)NC1CCN(c2ncc3ncnc(Nc4ccc(Oc5ccc6c(c5)ncn6C)c(C)c4)c3n2)CC1 | SBC-5 |  |  |  | EC50 | 0.325 µM
CNc1ncc2c(/C=C/C(=O)N3CCC(OC)CC3)nn(Cc3cccc(OC)c3)c2n1 | OE33 | resazurin |  | 5 days | EC50 | 2.89 µM
CC(=NNC(=S)Nc1ccccc1)c1ccc(Nc2nnc(-c3ccc(Cl)cc3)c3ccccc23)cc1 | HepG2 | MTT | 0.312 µM |  | cell death | 0.861%
CNc1ncc2c(/C=C/C(=O)N3CCC(C)CC3)nn(CC3CCCC3)c2n1 | OE33 | resazurin |  | 5 days | EC50 | > 30 µM
CC(=NNC(=O)c1cccnc1)c1ccc(Nc2nnc(-c3ccc(Cl)cc3)c3ccccc23)cc1 | HepG2 | MTT | 0.312 µM |  | cell death | 6.41%
CC(C)(C)c1cnc(CSc2cnc(NC(=O)C3CCN(CCCCCCCCSc4cccc5c4CN(C4CCC(=O)NC4=O)C5=O)CC3)s2)o1 (centres unmarked) | HH | CCK-8 | 1 nM |  | viability | 97.4%
